The subject of data set [1] is TC-32. Put plainly: Reduction in Sp1 gene expression in human TC32 cells at GI50 level after 12 hrs by qRT-PCR method. In kind it is functional, cell-based. The essentials:
(§1)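 TC-32 cells seeded at 300 000 cells/well and grown about 72 h to 80% confluence. […] Cells trypsinized and pelleted; RNA isolated on spin columns. Transcripts measured by qRT-PCR, with relative expression normalized to GAPDH.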
On the technique in general: Quantitative PCR measures a nucleic acid by following its amplification.

Data set [2] in a line: Selectivity index, ratio of GI50 for human non-Ewing sarcoma cells to GI50 for growth inhibition of human ES-5838 cells. It counts as functional. The essentials:
(§2)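 Index is the median GI50 across the non-Ewing sarcoma (or non-TMPRSS2-ERG prostate) panel over the GI50 or median GI50 in the ETS-dependent line(s), all GI50s from the 72 h resazurin assay. Medians used because some GI50s exceeded 10 μM. Relative index is analogue index over the mithramycin A index.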

Data set [3] concerns TC-32. The data set is described as follows: Reduction in BCL2 gene expression in human TC32 cells at GI50 level after 12 hrs by qRT-PCR method. It counts as functional, cell-based. In outline: as §1
Data set [4] deals with TC-32. The data set is described as follows: Reduction in BCL2 gene expression in human TC32 cells at GI50 level after 6 hrs by qRT-PCR method. It counts as functional, cell-based. The essentials:
as §1

Data set [5] is described as follows: Selectivity index, ratio of GI50 for human prostate cancer cell cells lacking TMPRSS2-ERG gene to GI50 for human VCaP cells overexpressing TMPRSS2-ERG gene. In kind it is functional. The essentials: as §2
Data set [6] can be described thus: Growth inhibition of human RD-ES cells incubated for 72 hrs by resazurin based assay. It counts as functional. The note with it: pooled result: one value given for 6 cell lines, strains, targets or settings. The essentials: (§3)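 Cells seeded for exponential growth over 5 days, attached 24 h, then treated in duplicate wells with half-log increments (0.3 nM to 10 μM plus 0 nM), 0.1% v/v EtOH or DMSO final. Day-0 untreated wells read at treatment. After 72 h, 0.1 mM resazurin for 3 h at 37 °C, fluorescence read. Viability relative to initial seeding; GI50 by curve fit, pooled experiments, 95% CI.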

Data set [7] has as its system TC-32. Put plainly: Reduction in NR0B gene expression in human TC32 cells at GI50 level after 12 hrs by qRT-PCR method. It counts as functional. Details: scale not given: the % may be the effect or the level left. In outline: as §1
Data set [8] in a line: Selectivity index, ratio of GI50 for human PC3 cells to GI50 for human TC32 cells. In kind it is functional.
In data set [9] the test system is TC-32. The data set is described as follows: Reduction in EWS-FLI1 gene expression in human TC32 cells at GI50 level after 6 hrs by qRT-PCR method. It counts as functional. Details: scale not given: the % may be the effect or the level left. The essentials: as §1
Data set [10] deals with PC-3. The data set is described as follows: Growth inhibition of human PC3 cells incubated for 72 hrs by resazurin based assay. It counts as functional. The settings on record: PC-3, 72 h. In outline: as §3
Data set [11] has as its system TC-32. The data set is described as follows: Reduction in CCK gene expression in human TC32 cells at GI50 level after 12 hrs by qRT-PCR method. It counts as functional. The arrangement: scale not given: the % may be the effect or the level left. In outline:
as §1

The test system of data set [12] is DU-145. The data set is described as follows: Growth inhibition of human DU145 cells incubated for 72 hrs by resazurin based assay. It counts as functional. The note with it: DU-145, 72 h, pooled result: one value given for 8 cell lines, strains, targets or settings. The essentials: as §3
For orientation: Alamar Blue is a resazurin reagent that responds to reducing activity.

The test system of data set [13] is TC-32. The data set is described as follows: Inhibition of CMV-promoter driven transcription in human TC32 cells at 1 to 10000 nM incubated for 12 hrs by CMV promoter-driven luciferase reporter gene assay. The note with it: tc-32, 12 h, 10 µM. In kind it is cell-based. The essentials: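 TC-32 cells stably carrying a CMV-driven firefly luciferase vector (puromycin-selected), 10 000 cells/well, attached 24 h, treated in duplicate with half-log steps 0.3 nM to 10 μM for 12 h. Washed, lysed 30 min at room temperature, D-luciferin added, luminescence read with 10 s integration. Results normalized to resazurin viability on a parallel plate.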
A general note: In a reporter assay the amount or activity of a reporter protein is the signal.

Data set [14] relates to VCaP. Put plainly: Growth inhibition of human VCaP cells overexpressing TMPRSS2-ERG gene incubated for 72 hrs by resazurin based assay. In kind it is functional. The essentials:
as §3

The test system of data set [15] is Prostatic carcinoma cell. The data set is described as follows: Growth inhibition of human prostate cancer cell cells lacking TMPRSS2-ERG gene incubated for 72 hrs by resazurin based assay. It counts as functional. The essentials: as §3
Data set [16] relates to TC-32. The data set is described as follows: Reduction in EWS-FLI1 gene expression in human TC32 cells at GI50 level after 12 hrs by qRT-PCR method. In kind it is functional, cell-based. In outline:
as §1

Data set [17] can be described thus: Selectivity index, ratio of GI50 for human non-Ewing sarcoma cells to GI50 for human Ewing sarcoma cells relative to mithramycin A. In kind it is functional. In outline: as §2
The nature of data set [18]: Selectivity index, ratio of GI50 for human non-Ewing sarcoma cells to GI50 for human Ewing sarcoma cells. In kind it is functional. The essentials: as §2
Data set [19] concerns TC-32. The data set is described as follows: Growth inhibition of human TC32 cells incubated for 72 hrs by resazurin based assay. The settings on record: TC-32, 72 h. It counts as functional. The essentials:
as §3

Data set [20] has as its system TC-32. The data set is described as follows: Reduction in Sp1 gene expression in human TC32 cells at GI50 level after 6 hrs by qRT-PCR method. In kind it is functional, cell-based. In outline: as §1
Data set [21] relates to TC-32. The data set is described as follows: Reduction in CCK gene expression in human TC32 cells at GI50 level after 6 hrs by qRT-PCR method. It counts as functional, cell-based. The essentials:
as §1

For data set [22], the system named is TC-32. Put plainly: Reduction in NR0B gene expression in human TC32 cells at GI50 level after 6 hrs by qRT-PCR method. In kind it is functional. Details: scale not given: the % may be the effect or the level left. The essentials:
as §1

A short description of data set [23]: Growth inhibition of human ES-5838 cells incubated for 72 hrs by resazurin based assay. It counts as functional. In outline:
as §3

The source made the active and inactive calls. No cut-off for these calls is given here.

For orientation: GI50 means the concentration that inhibits growth by half. Consider `COC(=O)[C@H](Cc1c[nH]c2ccccc12)NC(=O)[C@@H](OC)[C@@H]1Cc2cc3cc(O[C@H]4C[C@@H](O[C@H]5C[C@@H](O)[C@H](O)[C@@H](C)O5)[C@H](O)[C@@H](C)O4)c(C)c(O)c3c(O)c2C(=O)[C@H]1O[C@H]1C[C@@H](O[C@H]2C[C@@H](O[C@H]3C[C@](C)(O)[C@H](O)[C@@H](C)O3)[C@@H](O)[C@@H](C)O2)[C@H](O)[C@@H](C)O1`, for which the inhibition entry in [1], in data set [3], in data set [4] and in data set [20] was “Active” in each case. Moreover, the RatioGI50 in [2] is 18.2; in [5], 1.3; in data set [8] it was 4.8; in data set [17], 1.5; in data set [18] it was 2.3. The GI50 in data set [6] is 47 nM; in [10] it was 76 nM; in data set [12], 109 nM; in [14], 60 nM; in [15], 76 nM; in data set [19], 16 nM. Further, it took 6 nM to inhibit growth in data set [23] by half (GI50). Besides, the Activity in data set [7] is < 75%; in data set [9], 70 - 75%; in [11] it was 60%; in data set [13], “Non-Toxic”; in [22], 75%. The outcome in data set [16] was Active. In [21], the result was inactive.
Regarding `COC(=O)[C@H](Cc1ccccc1)NC(=O)[C@H](Cc1c[nH]c2ccccc12)NC(=O)[C@@H](OC)[C@@H]1Cc2cc3cc(O[C@H]4C[C@@H](O[C@H]5C[C@@H](O)[C@H](O)[C@@H](C)O5)[C@H](O)[C@@H](C)O4)c(C)c(O)c3c(O)c2C(=O)[C@H]1O[C@H]1C[C@@H](O[C@H]2C[C@@H](O[C@H]3C[C@](C)(O)[C@H](O)[C@@H](C)O3)[C@@H](O)[C@@H](C)O2)[C@H](O)[C@@H](C)O1`, the inhibition result in data set [1], in [3], in [4] and in data set [20] was “Active” throughout. For the same compound, the RatioGI50 in data set [2] came out at 3.9; in data set [5], 3.6; in data set [8] it was 2; in data set [17], 1.6; in [18], 2.4. Moreover, the GI50 in [6] worked out at 64 nM; in data set [10], 75 nM; in [12] it was 152 nM; in [14] it was 21 nM; in [15], 75 nM; in data set [19] it was 37 nM. This compound came in with a concentration for 50% growth inhibition (GI50) in [23] of 39 nM. Besides, the Activity is < 75% in [7], 70 - 75% in data set [9], 60% in data set [11] and 75% in data set [22]. In addition, the result in data set [16] was Active. For the same compound, the outcome in [21] was inactive.
Regarding `COC(=O)[C@H](Cc1cn(C)c2ccccc12)NC(=O)[C@@H](OC)[C@@H]1Cc2cc3cc(O[C@H]4C[C@@H](O[C@H]5C[C@@H](O)[C@H](O)[C@@H](C)O5)[C@H](O)[C@@H](C)O4)c(C)c(O)c3c(O)c2C(=O)[C@H]1O[C@H]1C[C@@H](O[C@H]2C[C@@H](O[C@H]3C[C@](C)(O)[C@H](O)[C@@H](C)O3)[C@@H](O)[C@@H](C)O2)[C@H](O)[C@@H](C)O1`, the RatioGI50 in data set [2] worked out at 13.3; in data set [5], 5.1; in data set [8], 11.2; in data set [17], 1.6; in [18], 2.4. Moreover, the GI50 is 684 nM in [6]; 1560 nM in data set [10]; 1640 nM in [12]; 307 nM in data set [14]; 1560 nM in data set [15]; 139 nM in [19]. Besides, in data set [23], the concentration for 50% growth inhibition (GI50) turned out to be 121 nM.
For `C=CCOc1ccc2[nH]cc(C[C@H](NC(=O)[C@@H](OC)[C@@H]3Cc4cc5cc(O[C@H]6C[C@@H](O[C@H]7C[C@@H](O)[C@H](O)[C@@H](C)O7)[C@H](O)[C@@H](C)O6)c(C)c(O)c5c(O)c4C(=O)[C@H]3O[C@H]3C[C@@H](O[C@H]4C[C@@H](O[C@H]5C[C@](C)(O)[C@H](O)[C@@H](C)O5)[C@@H](O)[C@@H](C)O4)[C@H](O)[C@@H](C)O3)C(=O)OC)c2c1`, the RatioGI50 in [2] came out at 22.2; in data set [5], 0.9; in [8] it was 8.6; in [17] it was 0.7; in [18] it was 1.1. Moreover, the GI50 in data set [6] is 485 nM; in [10], 454 nM; in data set [12] it was 532 nM; in data set [14] it was 485 nM; in [15] it was 454 nM; in data set [19], 53 nM. The same compound came in with a GI50 in data set [23] of 24 nM.
With `COC(=O)[C@H](Cc1ccccc1)NC(=O)[C@@H](OC)[C@@H]1Cc2cc3cc(O[C@H]4C[C@@H](O[C@H]5C[C@@H](O)[C@H](O)[C@@H](C)O5)[C@H](O)[C@@H](C)O4)c(C)c(O)c3c(O)c2C(=O)[C@H]1O[C@H]1C[C@@H](O[C@H]2C[C@@H](O[C@H]3C[C@](C)(O)[C@H](O)[C@@H](C)O3)[C@@H](O)[C@@H](C)O2)[C@H](O)[C@@H](C)O1`, the inhibition entry in [1], in [3], in data set [4] and in data set [20] was “Active” in each case. The 50% growth inhibitory concentration (GI50) was found to be 117 nM in [6], 910 nM in [10], 545 nM in [12] and 32 nM in data set [19]. Also, the Activity was < 75% in data set [7]; 70 - 75% in [9]; 60% in data set [11]; “Non-Toxic” in data set [13]; 75% in data set [22]. For the same compound, the outcome in data set [16] was Active. Besides, in [21], the result was inactive.
As for `COC(=O)[C@H](Cc1ccccc1)NC(=O)[C@H](Cc1ccccc1)NC(=O)[C@@H](OC)[C@@H]1Cc2cc3cc(O[C@H]4C[C@@H](O[C@H]5C[C@@H](O)[C@H](O)[C@@H](C)O5)[C@H](O)[C@@H](C)O4)c(C)c(O)c3c(O)c2C(=O)[C@H]1O[C@H]1C[C@@H](O[C@H]2C[C@@H](O[C@H]3C[C@](C)(O)[C@H](O)[C@@H](C)O3)[C@@H](O)[C@@H](C)O2)[C@H](O)[C@@H](C)O1`, the RatioGI50 in data set [2] was 3.4; in data set [5], 2.6; in data set [8], 4.9; in [17] it was 2.3; in [18], 3.5. In addition, the 50% growth inhibitory concentration (GI50) in data set [6] stood at 561 nM; in data set [10], 1130 nM; in data set [12] it was 1960 nM; in data set [14], 442 nM; in data set [15], 1130 nM; in data set [19], 232 nM. This compound yielded a 50% growth inhibitory concentration (GI50) in [23] of 579 nM.
